Results collected from several papers.
Protocols differ between the studies behind these lines.
Target: High affinity nerve growth factor receptor (NTRK1, Homo sapiens, UniProt P04629)
Read-out: enzyme activity
Mode: inhibitor

SMILES	assay	conditions	inhibition
CCN(CC)CCNC(=O)c1c(C)[nH]c(/C=C2\C(=O)Nc3ccc(F)cc32)c1C	–	10 µM	99%
O=C(Nc1ccc2[nH]ncc2c1)c1cccc(NC(=S)Nc2ccc(C(F)(F)F)cc2)c1	FRET	1 µM	58%
Cc1ccc(Nc2nccc(N(C)c3ccc4c(C)n(C)nc4c3)n2)cc1S(N)(=O)=O	–	10 µM	79%
COc1cc2ncnc(Nc3ccc(Oc4ccccc4)cc3C)c2cc1OC	–	1 µM	9%
CNCc1ccc(-c2cc(-c3nc(-c4ccc(S(=O)(=O)C(C)C)cc4)cnc3N)on2)cc1	–	2 µM	32%
CNC(=O)c1cc2c(Oc3ccc(NC(=O)C4(C(=O)Nc5ccc(F)cc5)CC4)cc3)ccnc2cc1OC	radiometric	1 µM	99%
O=C(Nc1ccc(C(F)(F)F)cc1)Nc1cccc(C(=O)Nc2ccc3[nH]nc(-c4ccccc4)c3c2)c1	FRET	1 µM	17%
CN(C)C1CCN(CC#Cc2nn(C3CCCC3)c3nc(NCc4ccccc4)ncc23)C1 (stereo not shown)	FRET	0.1 µM	6%
CNC(=O)c1cc(Oc2ccc(NC(=O)Nc3ccc(Cl)c(C(F)(F)F)c3)cc2)ccn1	–	0.3 µM	36%
O=C(Nc1ccc(Cl)cc1)Nc1cccc(C(=O)Nc2ccc3[nH]ncc3c2)c1	FRET	1 µM	55.3%
CCCS(=O)(=O)Nc1ccc(F)c(C(=O)c2c[nH]c3ncc(-c4ccc(Cl)cc4)cc23)c1F	–	1 µM	< 10%
C=CC(=O)Nc1cc(Nc2nccc(Nc3cc(Cl)c(F)cc3C(C)(C)O)n2)c(OC)cc1N1CC[C@@H](N(C)C)C1	–	1 µM	51%
CN1CCN(CC(=O)Nc2cccc(C(=O)Nc3ccc4[nH]ncc4c3)c2)CC1	FRET	1 µM	14.1%
